Compound activity as filed in PubChem BioAssay.
APP 5'UTR act: APP 5'UTR luciferase reporter activation. actives 1% (n = 190,000). activation, % at 2 µM. SH-SY5Y APP 5'UTR luciferase reporter, luminescence; zero percent = DMSO vehicle wells;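 active means activation above a set limit, based on mean plus 3 SD of controls, cut at about 140% in these data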
NF-kB expr up: compounds increasing NF-kB expression in human neuronal cells; actives 1.6% (n = 190,000); fold change at 12.5 µM; NF-kB reporter expression; hits give high values; in the data active means fold change above about 3.3
AHR act: human AHR activation; P35869; AHR-responsive luciferase reporter cells, luminescence; activation, % at 5 µM; actives 2.5% (n = 320,000); AID 2796; in the data active means activation above about 47%;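 further: 0% = vehicle wells and 100% = reference agonist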
MDM2 E3 inh: Mdm2 E3 ligase (human) inhibition | Q00987 | cell-based MDM2 ubiquitination luciferase reporter, 2 h; 0 = plate control, 100 = twice control, blank-subtracted | signal enhancement, % at 5 µM | actives 0.11% (n = 210,000) | AID 1230;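 active means signal enhancement of 30% or more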;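 further: luminescence tracks abundance of the self-degrading MDM2-luciferase fusion protein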
Target sequence (Q00987 whole entry, looked up, the tested form may be a part): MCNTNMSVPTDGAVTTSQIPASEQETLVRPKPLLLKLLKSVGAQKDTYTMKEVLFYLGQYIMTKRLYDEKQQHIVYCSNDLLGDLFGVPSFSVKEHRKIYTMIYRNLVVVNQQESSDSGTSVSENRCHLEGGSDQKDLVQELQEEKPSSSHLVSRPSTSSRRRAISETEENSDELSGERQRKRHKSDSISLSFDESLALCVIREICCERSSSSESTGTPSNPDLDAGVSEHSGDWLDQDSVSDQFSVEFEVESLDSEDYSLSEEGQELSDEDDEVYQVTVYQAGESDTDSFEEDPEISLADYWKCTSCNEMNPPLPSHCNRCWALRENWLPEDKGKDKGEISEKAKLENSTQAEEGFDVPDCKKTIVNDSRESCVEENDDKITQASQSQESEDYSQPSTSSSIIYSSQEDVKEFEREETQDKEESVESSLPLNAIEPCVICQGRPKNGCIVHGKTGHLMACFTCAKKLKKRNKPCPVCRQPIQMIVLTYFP
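Material: stable MDM2–luciferase fusion reporter cells / Quantity: 2000 cells/well / Dosing: single 5 µM compound dose, 0.2% final DMSO / Buffer or medium: DMEM / Schedule: 4 h cell settling then 2 h compound exposure, 37 °C / Detection: luminescence with SteadyLite reagent, 15 min at room temperature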
PERK inhibitor: inhibitors of human PERK kinase; Q9NZJ5; CHO PERK-DD fusion, SEAP luminescence translation reporter; inhibition, % at 5.6 µM; actives 0.17% (n = 220,000); AID 1416;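 active means inhibition above the mean inhibition of all tested compounds plus 3 SD, set separately per screening campaign, cut at about 2.9% in these data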;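 further: PERK kinase domain activated by AP20187 dimerizer at 100 nM; 0% = DMSO with dimerizer and 100% = rapamycin at 8.4 µM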
STAT1 activator: STAT1 signaling activation; activation (% of control), % at 5.5 µM; NIH 3T3 STAT1-luciferase reporter, IFN-gamma, luminescence; 100% = IFN-gamma alone, no compound; actives 2.6% (n = 200,000);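 active means activation above the screen-wide mean activation plus 3 SD, cut at about 130% in these data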;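 further: raw ratio to IFN-gamma control signal so 100% means no change and 0% no light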
AHR act cf: human AHR activation, confirmation; shares compounds with AHR act; activation, % at 9 µM; human cells, AHR-responsive luciferase reporter, luminescence; actives 87% (n = 2,300); in the data active means activation above about 49%;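 further: HepG2 hepatoma cells carrying a DRE-driven firefly luciferase reporter; 0% = vehicle wells and 100% = reference agonist wells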
PXR counter: counter-screen for AHR activators: human PXR activators; shares compounds with AHR act; cell-based PXR reporter, luciferase luminescence; activation, % at 11.6 µM; actives 88% (n = 2,300); in the data active means activation above about 11%;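 further: human hepatoma DPX-2 cells expressing full-length human PXR; 0% = DMSO and 100% = reference agonist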
* hit, by the source's call; / = no result given. An excerpt weighted towards active compounds, which were near 4.5% of everything screened.

SMILES	APP 5'UTR act	NF-kB expr up	AHR act	MDM2 E3 inh	PERK inhibitor	STAT1 activator	AHR act cf	PXR counter
O=C(O)c1ccc(Cl)c(N2C(=O)Nc3ccccc3N2O)c1	2	1.1	1	20	0	110	/	/
C=C(C)COc1ccc2c(C)c(CC(=O)OC)c(=O)oc2c1C	59	3.1	8	-9	0	115	/	/
CCNC(=S)/N=C(/Nc1ccccc1)Nc1nc(C)cc(C)n1	/	/	80*	-12	-2	/	113*	64*
COc1ccc(NC(=O)CSc2nnc3c4c(nc(-c5ccccc5)n23)CC(C)(C)OC4)cc1	-10	1	109*	-9	0	103	4	25*
Cc1ccc(-n2ncc(C#N)c2N)cc1	/	/	3	-1	0	/	/	/
CCN(C1CCS(=O)(=O)C1)S(=O)(=O)c1ccc(OC)c(OC)c1 (stereo unspecified)	/	/	3	/	/	/	/	/
Clc1ccc2[nH]c3c(NCCN4CCOCC4)ncnc3c2c1	16	0.67	80*	-13	-1	96	93*	51*
O=C(Nc1cccc(C(=O)Nc2ccc(Br)cc2)c1)c1ccccc1	/	/	89*	/	/	/	33	22*
COc1cc(CNc2ncc(-c3ccc(Br)cc3)n2C)cc(OC)c1O	/	/	0	/	/	/	/	/
Cc1ccc(S(=O)(=O)N(C)c2ccc(OCC(=O)Nc3cccc(-n4cnnn4)c3C)cc2)cc1	/	/	7	-18	-1	/	/	/
Cn1cccc1/C=N/n1c(-c2ccc(C(C)(C)C)cc2)n[nH]c1=S	7	1.2	126*	7	0	100	104*	261*
NC(=O)c1c(NC(=O)c2cccnc2Cl)sc2c1CCCC2	-16	1.1	103*	/	0	110	26	7
Cc1cccc(CS(=O)(=O)Cc2ccc(C(=O)NCc3cccs3)o2)c1	-12	0.92	1	-7	0	100	/	/
O=c1nc2c(-c3ccccc3F)n[nH]n2c2ccccc12	5	1.7	111*	-20	0	134*	182*	26*
O=S(=O)(NC12CC3CC(CC(C3)C1)C2)c1ccc(F)cc1	-10	0.79	-2	-15	-1	94	/	/
CC(C)c1ccc2nc(NC(=O)C3CC3)sc2c1	/	/	89*	/	/	/	79*	39*
CCc1ccc(NC(=O)c2ccc3nc(N)sc3c2)cc1	52	2.6	99*	-26	0	124	51*	18*
O=C(COc1ccc2ccccc2c1)N/N=C/C1CC=CCC1 (stereo unspecified)	1	1.1	85*	-19	2	99	47	12*
CC1(C)OC(=O)C(=Cc2ccc(-c3ccc(S(N)(=O)=O)cc3)o2)C(=O)O1	-2	1.1	0	0	1	100	/	/
CCn1c2c(c3cc(Cl)ccc31)CCCC2=O	16	1	4	-11	0	87	/	/
CCOc1ccc(S(=O)(=O)N(CC)CC)cc1N	1	1.1	2	-10	2	100	/	/
COc1ccc(Nc2ncnc3ccc(Br)cc23)cc1OC	/	/	86*	/	/	/	72*	18*
Cc1csc(NS(=O)(=O)c2ccc(Cl)cc2)n1	/	/	11	/	/	/	/	/
Cn1c(C(O)c2ccc(Cl)cc2)nc(Cl)c1Cl (stereo unspecified)	8	1	88*	0	0	105	114*	71*
Nc1cc(-c2ccc(Br)cc2)[nH]n1	15	1	84*	-13	-1	104	132*	11*
SMILES	APP 5'UTR act	NF-kB expr up	AHR act	MDM2 E3 inh	PERK inhibitor	STAT1 activator	AHR act cf	PXR counter
Cc1nn(Cc2ccc(F)cc2)c2sc(C(=O)Nc3ccc(N4CCOCC4)cc3N3CCOCC3)cc12	15	0.29	3	2	-2	98	/	/
CC(C)n1cnc2cc(NCc3nc4ccccc4n3C)ccc21	186*	1.2	91*	-23	-1	150*	86*	128*
C=CCn1c(=O)c(C(=O)Nc2ccccc2C(=O)OCC)c(O)c2ccccc21	-1	1.7	13	0	0	105	/	/
N/C(=N\OC(=O)c1cc(Br)ccc1Cl)c1ccccn1	180*	6*	108*	-26	1	124	61*	12*
Cc1ccc(C(=O)N/N=C/c2ccc(-c3ccccc3[N+](=O)[O-])o2)cn1	-1	0.85	93*	-4	1	96	109*	16*
O=C(NCC(c1ccco1)N1CCc2ccccc21)C(=O)Nc1ccc(F)cc1F (stereo unspecified)	/	/	0	/	/	/	/	/
N#Cc1c(N)oc(-c2ccc3c(c2)OCO3)c1-c1ccc2c(c1)OCO2	14	1.8	4	-16	-1	98	/	/
CCOc1ccc2cc(C#N)c(SCC(=O)N3CCC(C)CC3)nc2c1	2	1.2	2	-14	1	95	/	/
Cc1ccc(Nc2ncccc2C(N)=O)cc1	82	3.3	151*	11	-1	127	133*	/
CC1CC(C)CN(C(=S)Nc2ccc(OC(F)F)cc2)C1 (stereo unspecified)	-1	1	83*	-9	2	101	64*	118*
Nc1ccccc1Nc1nc2ccccc2[nH]1	/	/	95*	/	/	/	2	9
Cc1cc2oc(C(=O)NCc3ccncc3)c(C)c2cc1C	-13	1.1	89*	-12	0	106	50*	28*
O=c1cc(-c2ccccc2)oc2ccc(O)cc12	/	/	1	-23	1	/	/	/
Cc1c(NC(=O)c2cc(S(=O)(=O)N3CCCCC3)ccc2Cl)c(=O)n(-c2ccccc2)n1C	/	/	0	/	/	/	/	/
O=C1CN(C(=O)COC(=O)COc2ccccc2)c2ccccc2N1	/	/	12	/	/	/	/	/
Cc1cc(C(=O)Cn2cnc3cc(F)ccc3c2=O)c(C)n1C1CC1	/	/	3	/	/	/	/	/
CN(C)S(=O)(=O)Oc1ccccc1C(=O)Nc1cccc(C(F)(F)F)c1	-5	0.79	82*	-11	1	95	100*	55*
CN(c1ccccc1)S(=O)(=O)c1ccc2c(c1)oc(=O)n2C	/	/	-1	/	/	/	/	/
CCOc1ccc2nc(SC3CC(=O)N(c4ccc(OC)cc4OC)C3=O)sc2c1 (stereo unspecified)	7	1.1	1	-9	0	102	/	/
CCC1CCCN1Cn1cnc2c([nH]c3ccccc32)c1=O (stereo unspecified)	-15	1.2	84*	-17	0	109	78*	54*
O=C(CNC(=O)c1ccccc1F)N/N=C/c1cn[nH]c1-c1ccccc1	-6	0.85	140*	7	2	103	92*	19*
C/C(=N/NC(=O)Nc1ccccc1)c1ccc(C)cc1	7	1.1	105*	16	1	111	76*	20*
COC(=O)c1ccc(COc2ccc3c(c2)CCC3)o1	/	/	7	-5	-1	/	/	/
Cc1nc(NC(=O)c2cccnc2)ccc1Br	-12	3	-2	-23	1	118	/	/
